{
  "source": "paper PMC4123212",
  "about": "(Chemistry & biology, 2014)",
  "key": {"Erk2^DS1 [1]": {"target": "T1, Erk2^DS1 (Rattus norvegicus, UniProt P63086, C164L/Q103T)", "assay": "Activation inhibition assay", "assay_type": "biochemical", "settings": "Erk2^DS1, PhosTag-acrylamide PAGE", "outline": "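This run uses the MOPS/MgCl2 activation setup (ATP 5 µM, 30 min compound preincubation at RT) but with tenfold more MEK2. Reactions were stopped in SDS loading buffer without EDTA. Erk2 phospho-forms were resolved by SDS-PAGE in gels containing 50 µM PhosTag-acrylamide and 100 µM MnCl2.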"}, "[2]": {"target": "GFP-tagged Erk2^WT in HEK293 cells (Rattus norvegicus, UniProt P63086)", "assay": "In-cell activation inhibition, EGF-stimulated HEK293 cells", "assay_type": "cell-based", "settings": "2 at 100-1000 nM, SB203580 1000 nM, immunoblot", "outline": "(§1)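 Low-passage HEK293 transiently transfected with GFP-Erk2 plasmid, split next day into 96-well format, serum-starved 24 h. Test compound added for 1 h at 37 °C (final 1% DMSO), then human EGF 50 ng/mL for 5 min at 37 °C. DMSO controls with and without EGF. Cells lysed by boiling in SDS loading buffer; SDS-PAGE, immunoblot for GFP and ppErk.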"}, "Erk2^WT [3]": {"target": "T2, Erk2^WT (Rattus norvegicus, UniProt P63086)", "assay": "Activation inhibition assay", "assay_type": "biochemical", "settings": "ELISA"}, "Erk2^DS2 (Q103A/C164L)": {"target": "Erk2^DS2 (Q103A/C164L) (Rattus norvegicus, UniProt P63086, C164L/Q103A)", "settings": "ref Hari et al., 2013; cited from earlier work"}, "Erk2^WT [4]": {"target": "T2, Erk2^WT", "settings": "Ki values reported previously, ref Hari et al., 2013; cited from earlier work"}, "Erk2^DS1 (Q103T/C164L)": {"tested_on": "Erk2^DS1 (Q103T/C164L)", "settings": "ref Hari et al., 2013; cited from earlier work"}, "phospho-Erk2^WT": {"target": "phospho-Erk2^WT (Rattus norvegicus, UniProt P63086)", "assay": "Phosphatase inhibition: DUSP6-mediated dephosphorylation", "assay_type": "biochemical", "settings": "ELISA"}, "[5]": {"target": "GFP-tagged Erk2^DS1 in HEK293 cells (Rattus norvegicus, UniProt P63086, C164L/Q103T)", "assay": "In-cell activation inhibition, EGF-stimulated HEK293 cells", "assay_type": "cell-based", "settings": "2 at 100-1000 nM, SB203580 1000 nM, immunoblot", "outline": "as §1"}, "Erk2^DS1 [6]": {"target": "T1, Erk2^DS1", "assay": "Activation inhibition assay", "assay_type": "biochemical", "settings": "Erk2^DS1, ATP 5 µM, bis-phosphorylated Erk2 by ELISA", "outline": "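Erk2 variant preincubated 30 min at RT with ATP (5 µM) and titrated test compound (2% DMSO) in 50 mM MOPS pH 7.4, 10 mM MgCl2, 1 mM DTT, 0.001% Tween 20, 0.1 mg/mL BSA. MEK2 then added and incubated at RT; enzyme levels and times set by linearity. Quenched with 20 mM EDTA, plate-bound overnight at 4 °C, then anti-phospho-Erk2/HRP ELISA. EC50 from nonlinear regression; triplicates.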"}, "phospho-Erk2^DS2": {"target": "phospho-Erk2^DS2 (Rattus norvegicus, UniProt P63086, C164L/Q103A)", "assay": "Phosphatase inhibition: DUSP6-mediated dephosphorylation", "assay_type": "biochemical", "settings": "phospho-Erk2^DS2, relative to apo enzyme, ELISA"}, "Erk2^WT [7]": {"target": "T2, Erk2^WT", "assay": "DUSP6 activation inhibition", "assay_type": "biochemical", "settings": "inhibitor 5 µM, 4-MUP turnover", "outline": "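DUSP6 (140 nM) added for 1 h at RT, then 4-MUP (250 µM). Fluorescence read at Ex/Em 355/460 nm after 2 h at RT; Erk2-free wells used as background.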"}},
  "data": [
    {"smiles": "C[S+]([O-])c1ccc(-c2nc(-c3ccncc3)c(-c3ccc(F)cc3)[nH]2)cc1", "note": "(centres unmarked) [SB203580]", "values": [
      {"measurement": "Formation of bis-phosphorylated Erk2 (MEK2)", "setting": "Erk2^DS1 [1]", "value": "comparable levels of bis-phosphorylation"},
      {"measurement": "Cellular Erk2 activation upon EGF stimulation", "setting": "[2]", "value": "not affected"},
      {"measurement": "Decrease in the amount of activation loop phosphorylated Erk2 (MEK2)", "setting": "Erk2^WT [3]", "value": "neither 2 nor SB203580 lead to a significant decrease"},
      {"measurement": "Sensitivity of drug sensitive Erk2 mutant to inhibitor", "setting": "Erk2^DS2 (Q103A/C164L)", "value": "highly sensitive"},
      {"measurement": "Inhibition of wild type Erk2", "setting": "Erk2^WT [4]", "value": "very weakly inhibited"},
      {"measurement": "Sensitivity of drug sensitive Erk2 mutant to inhibitor", "setting": "Erk2^DS1 (Q103T/C164L)", "value": "highly sensitive"},
      {"measurement": "Effect on DUSP6-mediated dephosphorylation", "setting": "phospho-Erk2^WT", "value": "none of the inhibitors affected"},
      {"measurement": "Cellular Erk2 activation upon EGF stimulation", "setting": "[5]", "value": "had no effect"},
      {"measurement": "Inhibition of dual phosphorylation of Erk2's activation loop by MEK2", "setting": "Erk2^DS1 [6]", "value": "only a minimal effect"},
      {"measurement": "Effect on DUSP6-mediated dephosphorylation of the TxY motif", "setting": "phospho-Erk2^DS2", "value": "enhanced the phosphatase activity of DUSP6"},
      {"measurement": "Effect on Erk2-mediated activation of DUSP6", "setting": "Erk2^WT [7]", "value": "none of these ligands affected"}
    ]}
  ]
}
